Assay outcomes from PubChem BioAssay.
rCAG RNA binder: r(CAG) repeat RNA binding; TO-PRO-1 dye displacement fluorescence; hit rate 1.3% among 370,000; inhibition, % at 3 µM;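 active = inhibition above the plate cutoff, the mean of all test compounds on that plate plus 3 SD, cut at about 35% in these data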;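 also: higher means more dye released from RNA so lower well fluorescence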
TAAR1 ag: agonists of human TAAR1 | Q96RJ0 | activation, % at 3 µM | hit rate 0.99% among 360,000 | CHO RD-HGA16 TAAR1, Fluo-8 calcium fluorescence; vehicle wells 0%, saturating PEA agonist 100%;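 active = activation above the mean activation of all test compounds in the run plus 3 SD, cut at about 38% in these data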
Target sequence (Q96RJ0 whole entry, looked up): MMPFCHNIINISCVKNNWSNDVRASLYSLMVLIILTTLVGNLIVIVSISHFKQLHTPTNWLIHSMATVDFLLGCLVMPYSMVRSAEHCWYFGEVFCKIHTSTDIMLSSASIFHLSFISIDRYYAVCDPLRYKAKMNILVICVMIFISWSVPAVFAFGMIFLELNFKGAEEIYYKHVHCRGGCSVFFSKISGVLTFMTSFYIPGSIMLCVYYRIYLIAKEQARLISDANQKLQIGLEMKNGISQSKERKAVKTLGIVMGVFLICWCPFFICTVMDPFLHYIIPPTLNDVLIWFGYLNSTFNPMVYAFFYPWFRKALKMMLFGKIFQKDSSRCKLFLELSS
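Benchmarks: low control DMSO, high control PEA (EC100); System: CHO RD-HGA16 cells carrying human TAAR1 plus Gα16; Detection: Fluo-8 fluorescence, 5 s baseline then 140 s kinetic read; Schedule: 17-24 h plating, Fluo-8 75 min 37 °C, 30 min RT; Read-out basis: % activation from peak over basal fluorescence ratio, DMSO-to-PEA scaled.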
NS3 helicase inh: blocks Hepatitis C virus NS3 helicase unwinding. NS3 helicase DNA unwinding, Cy5 molecular beacon fluorescence. inhibition, % at 10.9 µM. hit rate 0.56% among 290,000;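 active = inhibition above the mean of all tested compounds plus 3 SD, set per campaign, cut at about 35% in these data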
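Assay system: hepatitis C virus NS3 helicase domain fragment enzyme. Also added: annealed dual-labelled DNA beacon duplex, ATP-started. Timing: 1 h reaction at 25 °C, ATP-initiated. Technique: Cy5 fluorescence at 0 and 60 min, beacon hairpin quenching. Evaluation: % inhibition of unwinding. Replication: one well per compound.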
TAAR1 antagonist: antagonists of human TAAR1; Q96RJ0; CHO RD-HGA16 TAAR1, Fluo-8 calcium fluorescence, antagonist; hit rate 1.5% among 360,000; inhibition, % at 3 µM; AID 624466;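 active = inhibition above a per-plate cutoff, the mean inhibition of test compounds on that plate plus 3 SD, cut at about 49% in these data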
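Test system: CHO RD-HGA16 cells bearing hTAAR1 | Reagent: β-PEA, EC80 | Compound dosing: 3 µM, single point | Schedule: Dye loading 75 min at 37 °C, then 30 min room temperature | Signal: Calcium fluorescence with Fluo-8 | Evaluation: Percent inhibition of PEA-evoked calcium signal, max/basal emission ratio | Control set: DMSO-only wells and EC80 β-PEA-stimulated wells | Repeats: Singlicate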
core dimer inh: HCV core protein dimerization inhibition | TR-FRET GST/Flag-core106 dimerization, 1536-well | inhibition, % at 5 µM | hit rate 0.33% among 300,000;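 active = inhibition above the mean of all tested compounds plus 3 SD, set per screening campaign, cut at about 45% in these data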
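test system = GST/Flag-tagged HCV core106 proteins | probe or stimulus = Eu donor and XL665 acceptor anti-tag antibodies | times = compound-protein-antibody incubation 4 h at 22.5 °C | signal = TR-FRET, excitation 340 nm, emission 617 and 671 nm | measure = percent inhibition of core106 dimerization signal | controls = wells lacking GST-core106 and wells with excess unlabelled core106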
rCAG binder conf: r(CAG) RNA repeat binding, confirmation. inhibition, % at 3 µM. TO-PRO-1 dye displacement fluorescence. shares compounds with rCAG RNA binder. hit rate 70% among 4,300;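 active = inhibition above a per-plate cutoff, the mean inhibition of sample wells plus 3 SD, cut at about 35% in these data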;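 also: loss of TO-PRO-1 fluorescence as compound displaces dye from 1x1 AA loop RNA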
DNA CAG counter: disrupts DNA CAG TO-PRO-1 complex, flagging rCAG hits. shares compounds with rCAG RNA binder. d(CAG) DNA oligo TO-PRO-1 dye displacement, fluorescence. inhibition, % at 3 µM. hit rate 94% among 4,300;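 active = inhibition above its plate's cutoff, the mean test-well inhibition plus 3 SD, cut at about 4.8% in these data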;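 also: hits displace the dye from DNA and so lower well fluorescence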
dCAG dye DR: disrupts DNA CAG TO-PRO-1 complex in dose response | hit rate 20% among 250 | DNA CAG/GTC duplex TO-PRO-1 dye displacement fluorescence | IC50, µM | shares compounds with rCAG RNA binder; in the data active = IC50 below about 10 µM
A number is an active result; . = inactive; / = no result given. This is a sample that favours compounds with a hit; in the whole collection about 3.7% have one here.

SMILES	rCAG RNA binder	TAAR1 ag	NS3 helicase inh	TAAR1 antagonist	core dimer inh	rCAG binder conf	DNA CAG counter	others
CC(C)(C)c1ccc(CC(=O)N2CCC2(C)C(=O)NS(=O)(=O)c2ccc(Cl)s2)cc1 (stereo not drawn)	61.7	.	/	.	/	61.3	23.6
COC(=O)[C@]12CCCCC=C1N(Cc1ccccc1)C(=O)[C@H](CC(=O)N1CCCCC1)C2	.	.	/	.	/	/	/
O=C1NN(c2ccccc2)C(=O)/C1=C/c1coc2ccccc2c1=O	39	.	.	.	.	.	.
CCOC(=O)c1c(-c2ccc3ccccc3c2)csc1NC(=O)CCCC(=O)O	44.6	.	/	.	/	50.4	14.0
Cc1ccc2c(c1)C(CS(=O)(=O)NCCc1ccccc1)NC2 (stereo not drawn)	.	/	/	/	/	/	/
CCCCCCOC(=O)Nc1ccc(S(=O)(=O)Nc2cccc([N+](=O)[O-])c2)cc1	45.0	.	.	.	.	45.9	13.6
C/C(=N\Nc1nc(-c2cc(C)ccc2C)cs1)c1cc2c(ccc3ccccc32)oc1=O	47.1	.	.	.	60.8	45.2	23.2
O=S1(=O)c2ccc(N3CCN(Cc4ccccc4F)CC3)cc2Oc2ccccc2CN1Cc1cn(Cc2cccc(F)c2)nn1	.	/	/	/	/	/	/
CSCCC(NC(=O)c1ccccc1)C(=O)Nc1ccc(C)cc1 (stereo not drawn)	.	.	.	.	.	/	/
C#CCNC(=O)C[C@H]1C[C@@]2(C(=O)OC)C(=C[C@H](C3CCCC3)O[C@@H]2C)N(Cc2ccco2)C1=O	.	/	/	/	/	/	/
O=c1[nH]c2ccc(S(=O)(=O)N3CCCC3)cc2o1	.	/	/	/	/	/	/
CCCCOc1ccc(NC(=O)Nc2nnc(C)s2)cc1	37	.	.	.	.	.	8.2
CCOc1ccc(NS(=O)(=O)c2ccc(C(=O)NNC(=O)c3ccccc3O)cc2)cc1	35	.	/	.	.	.	.
Cc1cc(C)cc(C(=O)OCCCN(C)C2CN(Cc3cn(Cc4ccccc4F)nn3)S(=O)(=O)C2)c1 (stereo not drawn)	.	/	/	/	/	/	/
CCCCc1ccc(S(=O)(=O)NC(=O)C2(C)CCN2C(=O)C/C=C/c2ccccc2)cc1 (stereo not drawn)	58	.	/	.	/	55	18
Cc1cc(C)cc(C(=O)OCCCN(C)C2CN(Cc3cn(Cc4ccccc4Cl)nn3)S(=O)(=O)C2)c1 (stereo not drawn)	.	/	/	/	/	/	/
O=C1NN(c2ccccc2)C(=O)/C1=C\c1coc2ccc(O)cc2c1=O	36	.	.	.	.	.	.
Cn1c(SCC(=O)Nc2ccc(S(=O)(=O)Nc3nccs3)cc2)nc2sc3c(c2c1=O)CCCC3	74	/	/	/	/	77	43
CC1(C(=O)NS(=O)(=O)c2ccc3c(c2)CCO3)CCN1C(=O)Cc1ccc(-c2ccccc2)cc1 (stereo not drawn)	47	.	/	.	/	70	27	dCAG dye DR=.
Oc1ccc(C=Nc2cccc3ncccc23)c(O)c1	.	.	.	.	.	/	/
O=S(=O)(Nc1cccc(-n2cnnn2)c1)c1cc(Br)ccc1Br	36.1	.	.	.	.	.	4.9
CCCCn1c(NC(C)=O)c(C#N)c2nc3ccccc3nc21	.	.	.	.	.	/	/
CCOC(=O)C(=O)Nc1ccc([N+](=O)[O-])cc1OC	.	.	.	.	.	/	/
CCCCCCCCCCCCN1[C@@H](CC(=O)O)c2cc(F)ccc2S1(=O)=O	75.8	.	/	.	.	67.8	24.1
